In publication PMC6506440 (Scientific Reports, 2013):
Where a SMILES comes first, the peptide text is derived from it.

Legend:
[1] = Circular dichroism, percentage helicity; format: physicochemical; conditions: Percentage helicity derived using circular dichroism, peptide free in solution
Method in brief: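 Peptides were N-terminally acetylated and C-terminally amidated, and HPLC-purified to >90% purity. Stapled variants carried an (i, i + 3) hydrocarbon linkage. Percentage helicity was derived from circular dichroism spectra.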

Full-length human eIF4E [2] = biological target: T1, Full-length human eIF4E (human, UniProt P06730 1-217); test: SPR
T1 sequence (P06730 whole entry): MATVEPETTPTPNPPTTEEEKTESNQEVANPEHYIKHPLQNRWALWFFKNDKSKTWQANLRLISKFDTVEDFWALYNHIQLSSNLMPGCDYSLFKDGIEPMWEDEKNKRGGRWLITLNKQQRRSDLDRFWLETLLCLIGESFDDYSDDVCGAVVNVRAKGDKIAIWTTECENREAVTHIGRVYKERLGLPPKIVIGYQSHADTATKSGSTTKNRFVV

Full-length human eIF4E [3] = biological target: T1, Full-length human eIF4E; test: fluorescence polarisation
Full-length human eIF4E [4] = biological target: T1, Full-length human eIF4E; test: fluorescence polarisation; remark: listed apart in the source

CC(=O)N[C@@H](CCCCN)C(=O)N[C@@H](CCCCN)C(=O)N[C@@H](CCCNC(=N)N)C(=O)N[C@@H](Cc1ccc(O)cc1)C(=O)N[C@@H](CO)C(=O)N[C@@H](CCCNC(=N)N)C(=O)N[C@@H](CCC(=O)O)C(=O)N[C@@H](Cc1ccccc1)C(=O)N[C@@H](CC(C)C)C(=O)N[C@@H](CC(C)C)C(=O)NCC(=O)N[C@@H](Cc1ccccc1)C(N)=O [eIF4G^D5S] (Ac-KKRYSREFLLGF-NH2)
Helicity [1]: 0%

B1: eIF4G^D5S peptide (peptide)
peptide: Ac-KKRYSREFLLGF-NH2
Kd (Full-length human eIF4E [2]): 99.9 ± 6.2 nM
Kd (Full-length human eIF4E [3]): 195 ± 12.1 nM

B2: FAM labeled tracer peptide (KKRYSRDFLLALQK-(FAM)) (peptide)
peptide: Ac-KKRYSRDFLLALQK(FAM)-NH2
binding result (Full-length human eIF4E [4]): binds
